Out of some 310,000 compounds screened, about 2,800 (0.9%) were called active.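 The calls were made as follows: active = B-score of the integrated calcium signal more than 4 SD below the library mean, with starting fluorescence not abnormally high; inactive = the rest.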 Shown is part of a subset that was picked to be rich in actives.
assay: enhancers of RGS4 function in calcium signaling – cell-based, HEK293 M3R inducible RGS4, calcium flux, primary screen (AID 463111); settings: HEK293 M3R/inducible RGS4, carbachol calcium flux Fluo4, at 10 µM; hits give low values;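 as to B-score: negative B-score means reduced calcium response which marks RGS4 activation or potentiation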
How it was run: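 Detection: kinetic calcium fluorescence imaging with Fluo4-AM dye, 2 µM / Material: HEK293 cells with stable M3R and inducible RGS4 / Schedule: recording 10 s baseline at 1 Hz, 100 s post-agonist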

SMILES | B-score
Cc1nc(N2CCN(c3ccccn3)CC2)c2c(C)c(C(=O)Nc3ccc(F)cc3)sc2n1 | -9.74 (active)
COc1cccc(NC(=O)N2C3CCCC2CC(NC(C)=O)C3)c1 (stereo unspecified) | inactive
CCS(=O)(=O)C1=NSC2=NC(=O)/C(=C\c3ccc(OS(=O)(=O)c4ccccc4)cc3)C(=N)N21 | inactive
COn1c(-c2ccc(Cl)cc2Cl)nc2ncccc21 | inactive
CN(C)C(CNC(=O)c1cccc(S(=O)(=O)Nc2ccc(Br)cc2)c1)c1ccco1 (stereo unspecified) | inactive
COc1cccc2sc(N(CCCN(C)C)C(=O)C(c3ccccc3)c3ccccc3)nc12 | inactive
CC(NCc1nc2ccccc2n1C)C12CC3CC(CC(C3)C1)C2 (stereo unspecified) | inactive
CC1(C)C=C2[C@H]3CC[C@@H]4[C@@]5(C)CCC(=O)C(C)(C)[C@@H]5CC[C@@]4(C)[C@]3(C)CC[C@@]2(C(=O)O)CC1 | -9.3 (active)
COc1cccc2sc(N(CCCN(C)C)C(=O)CCS(=O)(=O)c3ccccc3)nc12 | inactive
CCC(C)Sc1nc2c(c(=O)[nH]c(=O)n2C)n1CC(O)COc1cccc2ccccc12 (stereo unspecified) | inactive
O=C(Nc1ccc([N+](=O)[O-])cc1)C1CC12CCC2 (stereo unspecified) | inactive
CN(C)c1ccc(/C=C2\NC(=S)N(Cc3ccccc3)C2=O)cc1 | -12 (active)
CN(C)CCOC(=O)C(c1ccccc1)C1(O)CCCC1 (stereo unspecified) | inactive
CNC(=O)c1sc(NCc2ccccc2OC)nc1C | inactive
Cc1ccccc1C(OCCN(C)C)C1CCCCC1 (stereo unspecified) | -8.62 (active)
CSCCC(NS(=O)(=O)c1ccc(C)cc1)C(=O)NCCc1c[nH]c2ccccc12 (stereo unspecified) | inactive
CCC1CCCCN1CCCNC(=O)Cn1nc(-c2ccccc2)ccc1=O (stereo unspecified) | inactive
O=C(N/N=C/c1cccc(OCc2ccccc2)c1)c1ccc(Br)o1 | -7.35 (active)
CN(C)CCCN(C(=O)c1ccc(S(=O)(=O)N2CCCCCC2)cc1)c1nc2cc3c(cc2s1)OCCO3 | -7.42 (active)
CCCCCOc1ccc(CSC2=NCCN2)cc1[N+](=O)[O-] | inactive
COc1cc(/C=C(\C#N)c2nc3ccccc3[nH]2)ccc1O | -8.51 (active)
CCOC(=O)c1ccc(-n2c(CCC(=O)O)ccc2-c2ccccc2)cc1 | inactive
Cc1ccc(NC(=O)c2sccc2C)cc1[N+](=O)[O-] | inactive
Nc1nc(NC(=O)/C=C/c2ccc(F)cc2)nn1-c1ccccc1 | inactive
Cc1ccccc1C(=O)NC(=S)NC1CC1 | inactive
CCOc1cc(C(=S)N2CCOCC2)ccc1OS(=O)(=O)c1ccc(Br)cc1 | inactive

SMILES | B-score
CCCCOc1ccc(N(CC(=O)NCC2CCCO2)C(=O)CCC(=O)Nc2cc(C)ccn2)cc1 (stereo unspecified) | inactive
Cc1ccc(C)c(N2CCN(C(=O)CCCCCn3c(=S)[nH]c4ccc(N5CCOCC5)cc4c3=O)CC2)c1 | -10.9 (active)
CN(C(=O)CN1C(=O)CCSc2ccc(S(=O)(=O)N3CCCC3)cc21)c1ccccc1 | inactive
COc1ccccc1NC(=O)CCCc1c[nH]c2ccccc12 | inactive
O=S(=O)(c1ccc(Br)cc1)n1ccc2ccccc21 | -7.7 (active)
COc1ccccc1N1CCN(c2ncnc3sc(C)c(-c4ccccc4)c23)CC1 | inactive
C=CCNC(=O)c1ccccc1SCc1c(C)noc1C | inactive
CCOc1ccc(S(=O)(=O)Nc2ccc(C(=O)NCCCN3CCCC3=O)cc2)cc1 | inactive
Cc1cccc2c1-c1sc(C(=O)NCCCN3CCc4ccccc4C3)cc1CO2 | -7.27 (active)
C/C=C(\C)C(=O)N1CC2(CC(c3cccc(NC(=O)CCCCC)c3)=NO2)C[C@@H]1C(N)=O (stereo partly specified) | inactive
NC1=NC(c2ccc([N+](=O)[O-])cc2)N(c2ccc(F)cc2)C(N)=N1 (stereo unspecified) | inactive
N[C@@H](Cc1ccccc1)C(=O)N1CCOCC1 | inactive
CN1C=CC=C/C1=C1\SC(=S)N(Cc2ccccc2)C1=O | -9.24 (active)
CCN(Cc1ccncc1)C(=O)CCc1ccccc1 | inactive
N/C(=N\OC(=O)Cc1ccc([N+](=O)[O-])cc1)c1ccccn1 | inactive
O=C(Nc1nccs1)C1CCN(S(=O)(=O)c2ccc(Cl)c(C(F)(F)F)c2)CC1 | inactive
O=C(c1cccs1)C1C(c2ccc(Br)cc2)NC(=S)NC1(O)C(F)(F)F (stereo unspecified) | -11.1 (active)
COc1cccc(OC)c1C(=O)OCC(=O)/C(C#N)=C(\C)N | inactive
COc1cccc(NC(=O)Cn2cnc3sc(C)c(S(=O)(=O)N4CCN(C)CC4)c3c2=O)c1 | inactive
COc1ccc(-c2csc3ncnc(N4CCN(S(=O)(=O)c5cccc(F)c5)CC4)c23)cc1 | -7.35 (active)
OCCC1CN(Cc2ccc3nsnc3c2)CCN1C1CCCCC1 (stereo unspecified) | inactive
COC(=O)c1cccc(C(=O)N2CCC(CCC(=O)NCc3ccc(F)cc3)CC2)c1 | inactive
Nc1nc(SCc2cccc(Br)c2)n[nH]1 | inactive
O=C(c1ccccc1F)N1CCN(S(=O)(=O)c2ccc(Br)cc2)CC1 | inactive
CCC1=Nc2cc(C(=O)NCCN3CCCC3)ccc2Sc2ccc(C)cc21 | inactive
O=C(Cc1ccc(F)cc1)N1CCN=C1SCc1cccc([N+](=O)[O-])c1 | inactive

SMILES | B-score
CCCN1CCN(C(=O)CCCNC(=O)c2ccc(Cl)cc2)CC1 | inactive
CSc1ccc(/C=C2\NC(=O)NC2=O)cc1 | inactive
CCOC(=O)COc1ccc([N+](=O)[O-])cc1 | inactive
CCC(NC(=O)c1ccccc1NC(=O)c1ccccc1)C(=O)NNC(=O)CSc1nc2ccccc2o1 (stereo unspecified) | inactive
CCC1CCCCN1CCCNC(=O)C1CCC(Cn2c(=O)[nH]c3ccccc3c2=O)CC1 (stereo unspecified) | inactive
COCCCNS(=O)(=O)c1cccc(S(=O)(=O)c2cccc(S(=O)(=O)NCCCOC)c2)c1 | inactive
Cc1cc2oc(=O)cc(CN(C)Cc3ccc(OC(F)F)cc3)c2cc1Cl | -7.56 (active)
CC1=C(C(=O)OC2CCCCC2)C(c2cccnc2)n2ncnc2N1 (stereo unspecified) | inactive
Cc1nn(C)cc1N1C(=O)c2cccc3c(N)ccc(c23)C1=O | -8.92 (active)
Cc1ccc(-c2nc(CS(=O)(=O)CC(=O)NCc3ccc4c(c3)OCO4)c(C)o2)cc1 | inactive
O=[N+]([O-])c1cc([N+](=O)[O-])c(Oc2cc(F)cc(F)c2F)cc1NN1CCCCC1 | -7.39 (active)
CC(C)C(=O)Nc1cccc(NC(=S)NC(=O)C(c2ccccc2)c2ccccc2)c1 | inactive
COc1ccc(C(=O)NC(=S)Nc2ccccc2N2CCN(S(C)(=O)=O)CC2)cc1OC | inactive
CCC(Oc1ccccc1C)C(=O)Nc1ccc(S(=O)(=O)Nc2cc(C)on2)cc1 (stereo unspecified) | inactive
CC(=O)c1ccc(S(=O)(=O)Nc2ccc(C(=O)NCC(c3ccccc3)N(C)C)cc2)cc1 (stereo unspecified) | inactive
FC(F)(F)c1cccc(NC(=S)Nc2cccc(Cl)c2)c1 | inactive
Cc1ccc(C)c(N2CCN(C(=O)CCCn3c(=O)c4cccn4c4cccnc43)CC2)c1 | -7.65 (active)
Cc1cc(Cl)ccc1OCc1nc(-c2ccncc2)no1 | inactive
CC(=O)Nc1cccc(Nc2nc(-c3cccs3)nc3ccccc23)c1 | inactive
O=C(Cc1ccccc1)NNC1CC(=O)N(c2ccc(Br)cc2)C1=O (stereo unspecified) | inactive
Cc1cccc(-c2nc(Nc3ccc(O)cc3)c3ccccc3n2)c1 | -8.56 (active)
CC1CC(C)CN(CC(=O)N2c3ccccc3CCc3ccccc32)C1 (stereo unspecified) | inactive
Cc1ccc(-c2nc(-c3cccnc3)sc2CC(=O)Nc2ccc(C)c(Cl)c2)cc1 | inactive
CCCCn1c(N)c(N(CC)C(=O)c2ccc(N(C)S(=O)(=O)c3ccc(C)cc3)cc2)c(=O)[nH]c1=O | inactive
COc1ccc(CN(C)C(=O)Cc2c[nH]c3ccccc23)c(OC)c1OC | inactive
CCc1ccc(N2CC(O)=C(c3nc4ccccc4c(=O)[nH]3)C2=N)cc1 | inactive

SMILES | B-score
Cc1nnc(SCC(=O)NNC(=O)c2ccc(Cl)cc2)n1CC1CCCO1 (stereo unspecified) | inactive
CCCCOc1ccc(C(C)(O)CCN2CCOCC2)cc1 (stereo unspecified) | inactive
O=C(O)CSc1c2c(nc3cc(C(=O)Nc4cccc(C(F)(F)F)c4)ccc13)CCCC2 | inactive
O=C(CN1CCCCCC1)Nc1ccc(S(=O)(=O)N2CCCCC2)cc1 | -8.13 (active)
CC1=CCC2C(=O)N(c3cccc(C(=O)NC(C)c4ccccc4)c3)C(=O)C2C1 (stereo unspecified) | inactive
Cc1ccc(NS(=O)(=O)c2c(C)[nH]c(C)c2C(=O)N2CCCCC2)c(C)c1 | inactive
N#Cc1ccc(/C=C2\CCn3c2nc2cc(C(=O)O)ccc2c3=O)cc1 | inactive
CC(C)CNC(=S)NNC(=O)c1ccccc1OC(F)F | inactive
CCn1c(SC)nc(O)c(C(c2ccc(OC)c(O)c2)c2c(O)nc(SC)n(CC)c2=O)c1=O | inactive
CCCN1C2=C(C(=O)CCC2)C(c2ccc(O)c(Br)c2)C2=C1CCCC2=O | inactive
CCCn1c(SCC(=O)c2ccc3c(c2)OCCO3)nnc1C(C)C | inactive
FC(F)(F)C1CCCN(c2nsc3ccccc23)C1 (stereo unspecified) | inactive
CCN1CCN(c2sc(S(C)(=O)=O)nc2S(=O)(=O)c2ccc(Cl)cc2)CC1 | inactive
CC(=O)Nc1ccc(/C(C)=N/NC(=O)CN(c2ccccc2Br)S(C)(=O)=O)cc1 | inactive
CN(C(=O)c1cccc(OC2CCN(S(=O)(=O)N(C)C)CC2)c1)C1CCOC1 (stereo unspecified) | inactive
CCOC(=O)c1cccc(NC(=O)c2ccc(F)cc2F)c1 | inactive
CCCOc1ccc(C(=O)C(CCC(CNCC)C(=O)c2ccc(OCCC)cc2)CNCC)cc1 (stereo unspecified) | -8.07 (active)
CC(=O)N1CCN(S(=O)(=O)c2c(F)cc(F)c(Cl)c2F)CC1 | inactive
CC(C)c1ccc(NC(=O)Cn2ncc3ccccc32)cc1 | inactive
Cc1cnc(C(=O)N2CCCC(N3CCN(c4ccccc4F)CC3)C2)cn1 (stereo unspecified) | inactive
COC(=O)c1cc2occc2n1Cc1nc(-c2ccccc2C)oc1C | -7.3 (active)
Cc1cnc(C(=O)OCc2c(C)cc(C(C)(C)C)cc2C)cn1 | inactive
COc1cc(SC#N)ccc1N=Cc1c(C)[nH]n(-c2ccc(C)cc2)c1=O | inactive

— PubChem BioAssay AID463111 (Johns Hopkins Ion Channel Center, 2010)
